According to ChEMBL document CHEMBL1137343, “4-arylazo-3,5-diamino-1H-pyrazole CDK inhibitors: SAR study, crystal structure in complex with CDK2, selectivity, and cellular effects” (J Med Chem, 2006):
The source made the active and inactive calls. The rule behind the calls is not given here.

Columns and labels:
[1] = target: Casein kinase II (Homo sapiens) (UniProt P67870+P68400+P19784); test: Activity of CK2 at 10 uM; assay type: protein-complex assay
Summary of the method: (§1)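 Radiometric kinase assay at 10 µM inhibitor, run in duplicate. c-Abl, CHK1, GSK3β, p70S6K, PKA and PKBα were run in 8 mM MOPS pH 7.0 with 0.2 mM EDTA. MAPK1 and SAPK2α were run in 25 mM Tris pH 7.5 with 0.02 mM EGTA. CK2 was run in 20 mM HEPES pH 7.6, 0.15 M NaCl, 0.1 mM EDTA, 2 mM DTT and 0.1% Triton X-100. All had 10 mM Mg-acetate, 10 µM ATP, [γ-33P]ATP and a peptide substrate; 40 min; H3PO4 stop; P30 filter; scintillation counting.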

[2] = target: cAMP-dependent protein kinase (PKA) (Homo sapiens) (UniProt P22694+P17612+P22612); test: Activity of PKA at 10 uM; assay type: protein assay; summary of the method: as §1
[3] = target: RAC-alpha serine/threonine-protein kinase (Homo sapiens) (UniProt P31749); test: Activity of PKBalpha at 10 uM; summary of the method: as §1
HT-29 [4] = test: Cell cycle arrest in HT29 cells by accumulation at G0/G1 phase at 50 uM after 3 hrs; assay type: functional, Homo sapiens
Summary of the method: (§2)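 Subconfluent, asynchronous HT-29 cells were treated 3, 6 or 12 h, then pulsed with 10 µM BrdU for 30 min at 37 °C. Cells were fixed in ice-cold 70% ethanol, DNA denatured in 2 M HCl and neutralised with borate. Staining used FITC anti-BrdU, then propidium iodide (0.1 mg/mL) with RNase A. Analysis by flow cytometry with 488 nm laser.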

HT-29 [5] = test: Cell cycle arrest in HT29 cells by accumulation at G0/G1 phase at 50 uM after 6 hrs; assay type: functional, Homo sapiens; summary of the method: as §2
HT-29 [6] = test: Cell cycle arrest in HT29 cells by accumulation at S phase at 50 uM after 6 hrs; assay type: functional, Homo sapiens; summary of the method: as §2
HT-29 [7] = test: Cell cycle arrest in HT29 cells by accumulation at G2/M phase at 50 uM after 6 hrs; assay type: functional, Homo sapiens; summary of the method: as §2
G-361 = test: Viability of G361 cells at 100 uM; assay type: functional, Homo sapiens
Summary of the method: (§3)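 Cells grown in DMEM with 10% FCS and 4 mM glutamine at 37 °C, plated in 96-well format, preincubated 12 h, then exposed 72 h. Live cells measured by Calcein AM (1 h) fluorescence at 485/538 nm; % viable cells given at 100 µM compound.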

K562 = test: Viability of K562 cells at 100 uM; assay type: functional, Homo sapiens; summary of the method: as §3
[8] = target: Cyclin-dependent kinase 2/cyclin E (Homo sapiens, UniProt P24941); test: Inhibition of CDK2/Cyclin E; assay type: protein-complex assay; conditions: read-out: Ki app
Summary of the method: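 CDK2-cyclin E made in Sf9 insect cells co-infected with baculoviral constructs, purified on NiNTA. Assayed with 1 mg/mL histone H1, 15 µM ATP plus 0.05 µCi [γ-33P]ATP, in 50 mM HEPES, 10 mM MgCl2, 5 mM EGTA, 10 mM 2-glycerolphosphate, 1 mM NaF, 1 mM DTT, pH 7.4. Activity expressed as percentage of maximum; IC50 taken from dose-response curves.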

[9] = target: Cyclin-dependent kinase 2/cyclin A (Homo sapiens, UniProt P24941); test: Inhibition of CDK2/Cyclin A in presence of 100 uM ATP; assay type: protein-complex assay
HT-29 [10] = test: Inhibition of CEA mRNA synthesis in HT29 cells measured as number of copies per 10^6 cells by RT PCR at 50 uM after 3 hrs; assay type: functional, Homo sapiens
Summary of the method: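 HT-29 cells were treated 3, 6 or 12 h; total RNA extracted with TRI reagent. 3 µg RNA reverse-transcribed with random primers and M-MLV RT at 42 °C for 60 min. CEA transcripts quantified by TaqMan real-time PCR: 50 cycles of 95 °C 15 s and 65 °C 15 s. Absolute copies came from amplicon standards of 30 to 10^6 copies, expressed per 10^6 cells. Samples run in duplicate PCR; values average of four determinations ± SD.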

HT-29 [11] = test: Cell cycle arrest in HT29 cells by accumulation at S phase at 50 uM after 12 hrs; assay type: functional, Homo sapiens; summary of the method: as §2
MCF7 [12] = test: Decrease in pRb phosphorylation in MCF7 cells after 24 hrs at 25 uM; assay type: functional, cell-based; conditions: Homo sapiens
Summary of the method: (§4)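 MCF7 cells were treated 24 h, lysed in Laemmli buffer and run on 10% SDS-PAGE. Proteins were blotted to nitrocellulose; loading checked with Ponceau-S; blocked with 5% milk in PBS-Tween. Specific antibodies applied overnight (pRb phosphosites Ser780, Ser807, Thr821; p53; p21WAF1), then peroxidase secondary at 1:2000 with ECL detection.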

MCF7 [13] = test: Decrease in pRb phosphorylation in MCF7 cells after 24 hrs at 50 uM; assay type: functional, cell-based; conditions: Homo sapiens; summary of the method: as §4
MCF7 [14] = test: Increase in p53 expression level in MCF7 cells at 100 uM after 24 hrs; assay type: functional, cell-based; conditions: Homo sapiens; summary of the method: as §4
MCF7 [15] = test: Increase in p21 WAF1 expression level in MCF7 cells at 50 uM after 24 hrs; assay type: functional, cell-based; conditions: Homo sapiens; summary of the method: as §4

RAC-alpha serine/threonine-protein kinase (Homo sapiens), sequence (P31749 whole entry): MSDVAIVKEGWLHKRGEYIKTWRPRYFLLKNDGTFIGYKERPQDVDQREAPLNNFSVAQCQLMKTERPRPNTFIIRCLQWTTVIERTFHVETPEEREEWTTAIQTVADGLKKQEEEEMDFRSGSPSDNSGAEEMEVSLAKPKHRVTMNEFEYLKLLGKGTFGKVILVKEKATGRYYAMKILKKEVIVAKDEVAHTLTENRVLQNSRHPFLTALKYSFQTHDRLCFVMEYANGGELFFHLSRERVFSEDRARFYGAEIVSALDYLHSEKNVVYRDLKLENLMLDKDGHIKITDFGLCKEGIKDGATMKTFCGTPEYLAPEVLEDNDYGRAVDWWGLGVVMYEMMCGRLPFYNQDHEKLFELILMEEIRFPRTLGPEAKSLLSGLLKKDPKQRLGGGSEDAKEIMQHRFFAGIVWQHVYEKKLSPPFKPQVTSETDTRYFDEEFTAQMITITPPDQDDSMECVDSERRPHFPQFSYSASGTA

Q: With `Nc1n[nH]c(N)c1/N=N/c1ccc(O)cc1` as the compound, how does the residual activity [1] read?
A: Its residual activity is 65%.

Q: What about the residual activity [2] of the same compound?
A: Its residual activity is 67%.

Q: What about the residual activity [3] of the same compound?
A: The residual activity was 100%.

Q: What about the Activity (HT-29 [4]) of the same compound?
A: The Activity was 32.9%.

Q: What about the Activity (HT-29 [5]) of the same compound?
A: Its Activity is 35.9%.

Q: What about the Activity (HT-29 [6]) of the same compound?
A: The Activity was 54.2%.

Q: And the Activity (HT-29 [7])?
A: The Activity was 9.9%.

Q: And the Activity (G-361)?
A: The Activity was 8.3%.

Q: What about the Activity (K562) of the same compound?
A: The Activity was 23%.

Q: And the Ki [8]?
A: The Ki was 13.3 µM.

Q: What about the IC50 [9] of the same compound?
A: Its IC50 is 69 µM.

Q: What about the Activity (HT-29 [10]) of the same compound?
A: Its Activity is 27900.

Q: And the Activity (HT-29 [11])?
A: Its Activity is 66%.

Q: And the Activity (MCF7 [12])?
A: Its Activity is “Active”.

Q: What about the Activity (MCF7 [13]) of the same compound?
A: Its Activity is “Active”.

Q: And the Activity (MCF7 [14])?
A: The Activity was “Active”.

Q: And the Activity (MCF7 [15])?
A: The Activity was “Active”.
